System: Fibroblast
Test: Multiplex assay against human fibroblast
Assay type: toxicity, cell-based
Method in brief: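 Hoechst33342, BioTracker Green Microtubule Cytoskeleton Dye, MitoTracker Red and Annexin V Alexa Fluor 680 were added to live cells at seeding, and imaging on a CQ1 microscope at 37°C and 5% CO2 followed compound addition. Gating by CellPathfinder machine learning separated cells into Hoechst high-intensity objects or normal cells, then normal cells into healthy, pyknosed or fragmented nuclei, then pyknosed cells into mitotic or apoptotic. Per cents of healthy-nucleus cells are reported for the tubulin, mitochondrial-mass and membrane-permeability phenotypes.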

[1] = 12 h, 1 µM, compound concentration 1 uM, replicate 1
[2] = 12 h, 1 µM, compound concentration 1 uM, replicate 2
[3] = 12 h, 10 µM, compound concentration 10 uM, replicate 1
[4] = 12 h, 10 µM, compound concentration 10 uM, replicate 2
[5] = 24 h, 1 µM, compound concentration 1 uM, replicate 1
[6] = 24 h, 1 µM, compound concentration 1 uM, replicate 2
[7] = 24 h, 10 µM, compound concentration 10 uM, replicate 1
[8] = 24 h, 10 µM, compound concentration 10 uM, replicate 2
[9] = 48 h, 1 µM, compound concentration 1 uM, replicate 1
[10] = 48 h, 1 µM, compound concentration 1 uM, replicate 2
[11] = 48 h, 10 µM, compound concentration 10 uM, replicate 1
[12] = 48 h, 10 µM, compound concentration 10 uM, replicate 2

O=C(Nc1ccc(-c2ccnc(Nc3ccc(N4CCOCC4)cc3)n2)cc1)[C@@H]1CCCN1
Population Apoptotic (%) [1]: 58%
Population Fragmented Nuclei (%) [1]: 25%
Population Healthy Nuclei (%) [1]: 41%
Population Hoechst High Intensity Objects (%) [1]: 13%
Population Membrane Permeable-Phenotype (%) [1]: 36%
Population Mitochondria Different-Phenotype (%) [1]: 11%
Population Mitotic Cells (%) [1]: 41%
Population Normal (%) [1]: 87%
Population Pyknosed Nuclei (%) [1]: 33%
Population Tubulin-Different-Phenotype (%) [1]: 47%
Total Cell Count [1]: 100
Population Apoptotic (%) [2]: 33%
Population Fragmented Nuclei (%) [2]: 13%
Population Healthy Nuclei (%) [2]: 76%
Population Hoechst High Intensity Objects (%) [2]: 7%
Population Membrane Permeable-Phenotype (%) [2]: 4%
Population Mitochondria Different-Phenotype (%) [2]: 10%
Population Mitotic Cells (%) [2]: 66%
Population Normal (%) [2]: 92%
Population Pyknosed Nuclei (%) [2]: 10%
Population Tubulin-Different-Phenotype (%) [2]: 10%
Total Cell Count [2]: 65
Population Apoptotic (%) [3]: 39%
Population Fragmented Nuclei (%) [3]: 35%
Population Healthy Nuclei (%) [3]: 30%
Population Hoechst High Intensity Objects (%) [3]: 13%
Population Membrane Permeable-Phenotype (%) [3]: 28%
Population Mitochondria Different-Phenotype (%) [3]: 25%
Population Mitotic Cells (%) [3]: 60%
Population Normal (%) [3]: 86%
Population Pyknosed Nuclei (%) [3]: 33%
Population Tubulin-Different-Phenotype (%) [3]: 74%
Total Cell Count [3]: 146
Population Apoptotic (%) [4]: 77%
Population Fragmented Nuclei (%) [4]: 7%
Population Healthy Nuclei (%) [4]: 77%
Population Hoechst High Intensity Objects (%) [4]: 5%
Population Membrane Permeable-Phenotype (%) [4]: 8%
Population Mitochondria Different-Phenotype (%) [4]: 28%
Population Mitotic Cells (%) [4]: 22%
Population Normal (%) [4]: 94%
Population Pyknosed Nuclei (%) [4]: 14%
Population Tubulin-Different-Phenotype (%) [4]: 44%
Total Cell Count [4]: 65
Population Apoptotic (%) [5]: 52%
Population Fragmented Nuclei (%) [5]: 24%
Population Healthy Nuclei (%) [5]: 52%
Population Hoechst High Intensity Objects (%) [5]: 9%
Population Membrane Permeable-Phenotype (%) [5]: 22%
Population Mitochondria Different-Phenotype (%) [5]: 6%
Population Mitotic Cells (%) [5]: 47%
Population Normal (%) [5]: 91%
Population Pyknosed Nuclei (%) [5]: 23%
Population Tubulin-Different-Phenotype (%) [5]: 35%
Total Cell Count [5]: 100
Population Apoptotic (%) [6]: 60%
Population Fragmented Nuclei (%) [6]: 7%
Population Healthy Nuclei (%) [6]: 85%
Population Hoechst High Intensity Objects (%) [6]: 6%
Population Membrane Permeable-Phenotype (%) [6]: 3%
Population Mitochondria Different-Phenotype (%) [6]: 19%
Population Mitotic Cells (%) [6]: 40%
Population Normal (%) [6]: 93%
Population Pyknosed Nuclei (%) [6]: 7%
Population Tubulin-Different-Phenotype (%) [6]: 10%
Total Cell Count [6]: 63
Population Apoptotic (%) [7]: 57%
Population Fragmented Nuclei (%) [7]: 37%
Population Healthy Nuclei (%) [7]: 48%
Population Hoechst High Intensity Objects (%) [7]: 12%
Population Membrane Permeable-Phenotype (%) [7]: 16%
Population Mitochondria Different-Phenotype (%) [7]: 21%
Population Mitotic Cells (%) [7]: 42%
Population Normal (%) [7]: 87%
Population Pyknosed Nuclei (%) [7]: 13%
Population Tubulin-Different-Phenotype (%) [7]: 74%
Total Cell Count [7]: 156
Population Apoptotic (%) [8]: 58%
Population Fragmented Nuclei (%) [8]: 18%
Population Healthy Nuclei (%) [8]: 64%
Population Hoechst High Intensity Objects (%) [8]: 1%
Population Membrane Permeable-Phenotype (%) [8]: 13%
Population Mitochondria Different-Phenotype (%) [8]: 17%
Population Mitotic Cells (%) [8]: 41%
Population Normal (%) [8]: 98%
Population Pyknosed Nuclei (%) [8]: 17%
Population Tubulin-Different-Phenotype (%) [8]: 22%
Total Cell Count [8]: 72
Population Apoptotic (%) [9]: 60%
Population Fragmented Nuclei (%) [9]: 29%
Population Healthy Nuclei (%) [9]: 60%
Population Hoechst High Intensity Objects (%) [9]: 9%
Population Membrane Permeable-Phenotype (%) [9]: 26%
Population Mitochondria Different-Phenotype (%) [9]: 4%
Population Mitotic Cells (%) [9]: 40%
Population Normal (%) [9]: 90%
Population Pyknosed Nuclei (%) [9]: 9%
Population Tubulin-Different-Phenotype (%) [9]: 27%
Total Cell Count [9]: 111
Population Apoptotic (%) [10]: 50%
Population Fragmented Nuclei (%) [10]: 18%
Population Healthy Nuclei (%) [10]: 76%
Population Membrane Permeable-Phenotype (%) [10]: 18%
Population Mitotic Cells (%) [10]: 50%
Population Pyknosed Nuclei (%) [10]: 4%
Population Tubulin-Different-Phenotype (%) [10]: 30%
Total Cell Count [10]: 101
Population Apoptotic (%) [11]: 83%
Population Fragmented Nuclei (%) [11]: 44%
Population Healthy Nuclei (%) [11]: 50%
Population Hoechst High Intensity Objects (%) [11]: 22%
Population Membrane Permeable-Phenotype (%) [11]: 15%
Population Mitochondria Different-Phenotype (%) [11]: 2%
Population Mitotic Cells (%) [11]: 16%
Population Normal (%) [11]: 77%
Population Pyknosed Nuclei (%) [11]: 4%
Population Tubulin-Different-Phenotype (%) [11]: 61%
Total Cell Count [11]: 179
Population Apoptotic (%) [12]: 33%
Population Fragmented Nuclei (%) [12]: 32%
Population Healthy Nuclei (%) [12]: 64%
Population Hoechst High Intensity Objects (%) [12]: 6%
Population Membrane Permeable-Phenotype (%) [12]: 20%
Population Mitochondria Different-Phenotype (%) [12]: 3%
Population Mitotic Cells (%) [12]: 66%
Population Normal (%) [12]: 93%
Population Pyknosed Nuclei (%) [12]: 3%
Population Tubulin-Different-Phenotype (%) [12]: 53%
Total Cell Count [12]: 99
